What was measured:
[1] = test system: Rattus norvegicus; test: Area under curve was evaluated in rat brain when administered intraperitoneally at a dose of 10 mg/kg for infinite hours; format: ADME, organism-based; parameters: time infinity, dose 10 mg/kg, route intraperitoneal; conditions: in vivo, ip
[2] = test system: Rattus norvegicus; test: Area under curve was evaluated in rat brain when administered intravenously at a dose of 10 mg/kg for 4 or 6 hours; format: ADME, organism-based; parameters: dose 10 mg/kg, route intravenous; conditions: in vivo, iv
[3] = Time of maximum concentration achieved in rat brain when administered intraperitoneally at a dose of 10 mg/kg; format: ADME, organism-based; parameters: dose 10 mg/kg, route intraperitoneal; conditions: ip
In short: (§1)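 Male Fischer 344 rats dosed iv or ip at 10 mg/kg, or orally at 10 or 100 mg/kg; five rats per route and dose. Blood and brain taken from one rat per time point (0.25, 0.5, 1, 2, 4 h after iv/ip; 0.5, 1, 2, 4, 6 h after po). Plasma and brain homogenates derivatized, extracted, assayed by negative-ion chemical ionization GCMS (LOQ 100 pg/mL plasma, 1 ng/g brain).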

[4] = Plasma concentration after 0.5 hr at a dose of 10 mg/kg when administered intraperitoneally; conditions: ip
[5] = test system: Rattus norvegicus; test: Area under curve was evaluated in rat brain when administered perorally at a dose of 10 mg/kg for 4 or 6 hours; format: ADME, organism-based; parameters: dose 10 mg/kg, route oral; conditions: in vivo, po
[6] = Brain concentration after 0.5 hr at a dose of 10 mg/kg when administered perorally; conditions: po
[7] = Plasma concentration after 4 hr at a dose of 10 mg/kg when administered intraperitoneally; conditions: ip
[8] = Brain concentration after 2 hr at a dose of 100 mg/kg when administered perorally; conditions: po
[9] = Maximum concentration achieved in rat brain when administered intraperitoneally at a dose of 10 mg/kg; format: ADME, organism-based; parameters: dose 10 mg/kg, route intraperitoneal; conditions: ip; in short: as §1
[10] = Plasma concentration after 1 hr at a dose of 10 mg/kg when administered intravenously; conditions: iv
[11] = Volume of distribution in rat plasma when administered intraperitoneally at a dose of 10 mg/kg; conditions: ip
[12] = Brain concentration after 2 hr at a dose of 10 mg/kg when administered perorally; conditions: po
[13] = Brain concentration after 2 hr at a dose of 10 mg/kg when administered intravenously; conditions: iv
[14] = Plasma concentration after 2 hr at a dose of 10 mg/kg when administered intravenously; conditions: iv
[15] = Plasma concentration after 0.5 hr at a dose of 10 mg/kg when administered intravenously; conditions: iv
[16] = in vivo; conditions: brain, iv, 10 mg/kg
[17] = test system: Rattus norvegicus; test: Area under curve was evaluated in rat brain when administered intravenously at a dose of 10 mg/kg for infinite hours; format: ADME, organism-based; parameters: time infinity, dose 10 mg/kg, route intravenous; conditions: in vivo, iv
[18] = Plasma concentration after 4 hr at a dose of 10 mg/kg when administered perorally; conditions: po
[19] = test system: Rattus norvegicus; test: Area under curve was evaluated in rat plasma when administered intravenously at a dose of 10 mg/kg for 4 or 6 hours; format: ADME, organism-based; parameters: dose 10 mg/kg, route intravenous; conditions: in vivo, iv
In short: (§2)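 Male Fischer 344 rats were dosed at 10 mg/kg iv, 10 mg/kg ip, or 10 or 100 mg/kg po, with five rats per route and dose. One rat was sampled for blood and brain at each time: 0.25, 0.5, 1, 2 and 4 h after iv/ip, and 0.5, 1, 2, 4 and 6 h after po. Plasma and brain homogenates were derivatized, extracted and quantified by negative-ion chemical ionization GCMS (LOQ 100 pg/mL plasma, 1 ng/g brain).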

[20] = test system: Rattus norvegicus; test: Area under curve was evaluated in rat plasma when administered intraperitoneally at a dose of 10 mg/kg for infinite hours; format: ADME, organism-based; parameters: time infinity, dose 10 mg/kg, route intraperitoneal; conditions: in vivo, ip; in short: as §2
[21] = Plasma concentration after 0.5 hr at a dose of 100 mg/kg when administered perorally; conditions: po
[22] = Time of maximum concentration achieved in rat plasma when administered intraperitoneally at a dose of 10 mg/kg; format: ADME, organism-based; parameters: dose 10 mg/kg, route intraperitoneal; conditions: ip; in short: as §1
[23] = Half-life in rat plasma when administered intraperitoneally at a dose of 10 mg/kg; format: ADME, organism-based; parameters: dose 10 mg/kg, route intraperitoneal; conditions: ip; in short: as §2
[24] = Half-life in rat plasma when administered intravenously at a dose of 10 mg/kg; format: ADME, organism-based; parameters: dose 10 mg/kg, route intravenous; conditions: iv; in short: as §2
[25] = test system: Rattus norvegicus; test: Volume of distribution in rat plasma when administered intravenously at a dose of 10 mg/kg; conditions: in vivo, iv
[26] = Maximum concentration achieved in rat plasma when administered intravenously at a dose of 10 mg/kg; format: ADME, organism-based; parameters: dose 10 mg/kg, route intravenous; conditions: iv; in short: as §1
[27] = Brain concentration after 1 hr at a dose of 10 mg/kg when administered intraperitoneally; conditions: ip
[28] = test system: Rattus norvegicus; test: Area under curve was evaluated in rat plasma when administered perorally at a dose of 10 mg/kg for 4 or 6 hours; format: ADME, organism-based; parameters: dose 10 mg/kg, route oral; conditions: in vivo, po; in short: as §2
[29] = Maximum concentration achieved in rat plasma when administered perorally at a dose of 10 mg/kg; format: ADME, organism-based; parameters: dose 10 mg/kg, route oral; conditions: po; in short: as §1
[30] = Plasma concentration after 2 hr at a dose of 10 mg/kg when administered perorally; conditions: po
[31] = Brain concentration after 6 hr at a dose of 100 mg/kg when administered perorally; conditions: po
[32] = Half-life in rat plasma when administered perorally at a dose of 100 mg/kg; format: ADME, organism-based; parameters: dose 100 mg/kg, route oral; conditions: po; in short: as §1
[33] = Time of maximum concentration achieved in rat plasma when administered intravenously at a dose of 10 mg/kg; format: ADME, organism-based; parameters: dose 10 mg/kg, route intravenous; conditions: iv; in short: as §1
[34] = Time of maximum concentration achieved in rat plasma when administered perorally at a dose of 10 mg/kg; format: ADME, organism-based; parameters: dose 10 mg/kg, route oral; conditions: po; in short: as §1
[35] = test system: Rattus norvegicus; test: Area under curve was evaluated in rat plasma when administered perorally at a dose of 100 mg/kg for 4 or 6 hours; format: ADME, organism-based; parameters: dose 100 mg/kg, route oral; conditions: in vivo, po; in short: as §2

AUC [1]: 1790 ng·h/mL
AUC [2]: 701 ng·h/mL
Tmax [3]: 30 min
concentration at 0.5 h [4]: 10700 ng/mL
AUC [5]: 26.4 ng·h/mL
concentration at 0.5 h [6]: 1.7 ng/g
concentration at 4 h [7]: 39.9 ng/mL
concentration at 2 h [8]: 23.9 ng/g
Cmax [9]: 246 ng/g
concentration at 1 h [10]: 2440 ng/mL
Vd [11]: 0.49 L/kg
concentration at 2 h [12]: 3 ng/g
concentration at 2 h [13]: 177 ng/g
concentration at 2 h [14]: 845 ng/mL
concentration at 0.5 h [15]: 5970 ng/mL
concentration at 1 h [16]: 188 ng/g
AUC [17]: 1840 ng·h/mL
concentration at 4 h [18]: 28.3 ng/mL
AUC [19]: 8370 ng·h/mL
AUC [20]: 12800 ng·h/mL
concentration at 0.5 h [21]: 197 ng/mL
Tmax [22]: 15 min
half-life [23]: 26.4 min
half-life [24]: 28.8 min
Vd [25]: 0.83 L/kg
Cmax [26]: 12000 ng/mL
concentration at 1 h [27]: 235 ng/g
AUC [28]: 217 ng·h/mL
Cmax [29]: 64.1 ng/mL
concentration at 2 h [30]: 50 ng/mL
concentration at 6 h [31]: 29.6 ng/g
half-life [32]: 116 min
Tmax [33]: 15 min
Tmax [34]: 30 min
AUC [35]: 1380 ng·h/mL
Structure (SMILES): N[C@](CC1c2ccccc2Oc2ccccc21)(C(=O)O)[C@H]1C[C@@H]1C(=O)O

From ChEMBL document CHEMBL1131460, “2-substituted (2SR)-2-amino-2-((1SR,2SR)-2-carboxycycloprop-1-yl)glycines as potent and selective antagonists of group II metabotropic glutamate receptors. 2. Effects of aromatic substitution, pharmacological characterization, and bioavailability” (J Med Chem, 1998)
